# Results published in article PMC8317200 (Journal of medicinal chemistry, 2020).
# Residues, ends and D or L forms follow the SMILES beside them. *: point of attachment. Adamantane1carbonyl = O=C(C12CC3CC(CC(C3)C1)C2)*; OtBu = CC(C)(C)O*; OAll = C=CCO*; OPr = CCCO*
# T1: FGF14 (Homo sapiens, UniProt Q92915)
# T1 sequence (Q92915 64-252 isoform Q92915-2): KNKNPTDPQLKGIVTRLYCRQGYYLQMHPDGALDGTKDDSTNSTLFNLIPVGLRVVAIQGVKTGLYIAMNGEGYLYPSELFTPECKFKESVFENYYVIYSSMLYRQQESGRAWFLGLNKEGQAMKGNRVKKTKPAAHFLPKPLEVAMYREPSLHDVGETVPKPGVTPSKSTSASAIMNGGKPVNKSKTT
# B1: Nav1.6 C-terminal tail, aa 1767–1912 (domain or fragment, human, UniProt Q9UQD0-1 1767-1912, looked up)
# chain: ENFSVATEESADPLSEDDFETFYEIWEKFDPDATQFIEYCKLADFADALEHPLRVPKPNTIELIAMDLPMVSGDRIHCLDILFAFTKRVLGDSGELDILRQQMEERFVASNPSKVSYEPITTTLRRKQEEVSAVVLQRAYRGHLAR
# B2: fibroblast growth factor 14 (FGF14), aa 64–252 (domain or fragment, human, UniProt Q92915-2 64-252, looked up)
# chain: KNKNPTDPQLKGIVTRLYCRQGYYLQMHPDGALDGTKDDSTNSTLFNLIPVGLRVVAIQGVKTGLYIAMNGEGYLYPSELFTPECKFKESVFENYYVIYSSMLYRQQESGRAWFLGLNKEGQAMKGNRVKKTKPAAHFLPKPLEVAMYREPSLHDVGETVPKPGVTPSKSTSASAIMNGGKPVNKSKTT
# How the values were obtained:
# [1] = molecular target: Nav1.6 C-terminal tail (Homo sapiens, UniProt Q9UQD0); test: Surface plasmon resonance; assay type: binding; details: for koff: read-out: koff Nav1.6 C-terminal tail; for kon: read-out: kon Nav1.6 C-terminal tail
# [2] = molecular target: Nav1.2 channels (Homo sapiens, UniProt Q99250); test: Whole-cell patch-clamp electrophysiology in HEK-Nav1.2 cells; assay type: cell-based
# Chain of Nav1.2 channels (Q99250 whole entry): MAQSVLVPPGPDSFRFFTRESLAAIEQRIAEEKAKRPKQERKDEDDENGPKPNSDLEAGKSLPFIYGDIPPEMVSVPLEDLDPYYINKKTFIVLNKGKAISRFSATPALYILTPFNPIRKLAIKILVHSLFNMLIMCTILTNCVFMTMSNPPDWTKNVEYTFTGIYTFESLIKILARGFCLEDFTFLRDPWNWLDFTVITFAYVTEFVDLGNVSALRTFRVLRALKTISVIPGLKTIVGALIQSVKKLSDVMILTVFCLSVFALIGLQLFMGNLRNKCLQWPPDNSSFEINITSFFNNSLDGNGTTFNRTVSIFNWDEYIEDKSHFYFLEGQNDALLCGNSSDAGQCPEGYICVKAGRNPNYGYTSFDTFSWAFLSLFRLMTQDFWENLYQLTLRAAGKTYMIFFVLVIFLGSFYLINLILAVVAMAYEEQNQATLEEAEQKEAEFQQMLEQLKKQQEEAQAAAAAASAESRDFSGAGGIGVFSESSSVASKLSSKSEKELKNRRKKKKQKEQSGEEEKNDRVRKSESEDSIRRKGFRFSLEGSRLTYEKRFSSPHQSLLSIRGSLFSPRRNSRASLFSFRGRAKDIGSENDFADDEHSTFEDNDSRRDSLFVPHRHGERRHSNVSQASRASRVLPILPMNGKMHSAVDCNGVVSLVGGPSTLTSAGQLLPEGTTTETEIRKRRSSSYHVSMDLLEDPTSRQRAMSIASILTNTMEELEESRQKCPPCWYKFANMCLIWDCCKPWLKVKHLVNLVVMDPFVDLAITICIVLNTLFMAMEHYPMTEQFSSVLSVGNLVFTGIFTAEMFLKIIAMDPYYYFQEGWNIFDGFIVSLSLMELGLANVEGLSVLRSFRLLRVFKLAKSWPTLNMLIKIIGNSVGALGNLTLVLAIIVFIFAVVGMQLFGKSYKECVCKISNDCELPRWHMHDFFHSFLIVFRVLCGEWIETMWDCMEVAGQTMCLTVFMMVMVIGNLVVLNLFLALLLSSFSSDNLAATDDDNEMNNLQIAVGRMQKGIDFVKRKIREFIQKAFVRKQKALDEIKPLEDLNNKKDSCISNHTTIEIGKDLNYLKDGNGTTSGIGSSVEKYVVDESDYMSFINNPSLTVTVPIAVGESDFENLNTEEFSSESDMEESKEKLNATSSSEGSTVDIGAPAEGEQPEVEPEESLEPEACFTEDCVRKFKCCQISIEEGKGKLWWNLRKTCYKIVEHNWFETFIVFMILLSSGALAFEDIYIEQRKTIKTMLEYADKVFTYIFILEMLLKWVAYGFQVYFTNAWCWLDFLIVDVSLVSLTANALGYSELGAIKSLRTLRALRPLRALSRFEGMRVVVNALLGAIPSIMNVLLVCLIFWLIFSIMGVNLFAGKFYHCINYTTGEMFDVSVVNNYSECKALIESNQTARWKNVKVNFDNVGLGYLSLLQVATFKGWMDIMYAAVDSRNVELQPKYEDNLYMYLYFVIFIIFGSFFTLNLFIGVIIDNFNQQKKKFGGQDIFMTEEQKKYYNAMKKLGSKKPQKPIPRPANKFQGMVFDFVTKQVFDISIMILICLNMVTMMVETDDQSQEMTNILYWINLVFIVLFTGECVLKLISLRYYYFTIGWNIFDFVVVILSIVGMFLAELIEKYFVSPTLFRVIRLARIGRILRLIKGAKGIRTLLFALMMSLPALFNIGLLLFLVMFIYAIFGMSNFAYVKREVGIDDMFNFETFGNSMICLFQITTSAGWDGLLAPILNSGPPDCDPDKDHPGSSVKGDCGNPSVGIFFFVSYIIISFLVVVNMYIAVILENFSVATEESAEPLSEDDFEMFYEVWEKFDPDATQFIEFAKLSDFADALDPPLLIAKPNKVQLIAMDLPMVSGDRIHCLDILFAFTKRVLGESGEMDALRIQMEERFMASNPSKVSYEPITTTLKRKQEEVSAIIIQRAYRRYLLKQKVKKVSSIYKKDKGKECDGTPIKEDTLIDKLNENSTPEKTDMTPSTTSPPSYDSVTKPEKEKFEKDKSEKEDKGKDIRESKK
# [3] = molecular target: T1, FGF14; test: Surface plasmon resonance; assay type: binding; details: for koff: read-out: koff FGF14; for kon: read-out: kon FGF14
# [4] = molecular target: Nav1.1 channels (Homo sapiens, UniProt P35498); test: Whole-cell patch-clamp electrophysiology in HEK-Nav1.1 cells; assay type: cell-based
# [5] = molecular target: human Nav1.6 (HEK-Nav1.6) channels (Homo sapiens, UniProt Q9UQD0); assay type: cell-based; details: 30 μM; absence of FGF14
# Chain of human Nav1.6 (HEK-Nav1.6) channels (Q9UQD0 whole entry): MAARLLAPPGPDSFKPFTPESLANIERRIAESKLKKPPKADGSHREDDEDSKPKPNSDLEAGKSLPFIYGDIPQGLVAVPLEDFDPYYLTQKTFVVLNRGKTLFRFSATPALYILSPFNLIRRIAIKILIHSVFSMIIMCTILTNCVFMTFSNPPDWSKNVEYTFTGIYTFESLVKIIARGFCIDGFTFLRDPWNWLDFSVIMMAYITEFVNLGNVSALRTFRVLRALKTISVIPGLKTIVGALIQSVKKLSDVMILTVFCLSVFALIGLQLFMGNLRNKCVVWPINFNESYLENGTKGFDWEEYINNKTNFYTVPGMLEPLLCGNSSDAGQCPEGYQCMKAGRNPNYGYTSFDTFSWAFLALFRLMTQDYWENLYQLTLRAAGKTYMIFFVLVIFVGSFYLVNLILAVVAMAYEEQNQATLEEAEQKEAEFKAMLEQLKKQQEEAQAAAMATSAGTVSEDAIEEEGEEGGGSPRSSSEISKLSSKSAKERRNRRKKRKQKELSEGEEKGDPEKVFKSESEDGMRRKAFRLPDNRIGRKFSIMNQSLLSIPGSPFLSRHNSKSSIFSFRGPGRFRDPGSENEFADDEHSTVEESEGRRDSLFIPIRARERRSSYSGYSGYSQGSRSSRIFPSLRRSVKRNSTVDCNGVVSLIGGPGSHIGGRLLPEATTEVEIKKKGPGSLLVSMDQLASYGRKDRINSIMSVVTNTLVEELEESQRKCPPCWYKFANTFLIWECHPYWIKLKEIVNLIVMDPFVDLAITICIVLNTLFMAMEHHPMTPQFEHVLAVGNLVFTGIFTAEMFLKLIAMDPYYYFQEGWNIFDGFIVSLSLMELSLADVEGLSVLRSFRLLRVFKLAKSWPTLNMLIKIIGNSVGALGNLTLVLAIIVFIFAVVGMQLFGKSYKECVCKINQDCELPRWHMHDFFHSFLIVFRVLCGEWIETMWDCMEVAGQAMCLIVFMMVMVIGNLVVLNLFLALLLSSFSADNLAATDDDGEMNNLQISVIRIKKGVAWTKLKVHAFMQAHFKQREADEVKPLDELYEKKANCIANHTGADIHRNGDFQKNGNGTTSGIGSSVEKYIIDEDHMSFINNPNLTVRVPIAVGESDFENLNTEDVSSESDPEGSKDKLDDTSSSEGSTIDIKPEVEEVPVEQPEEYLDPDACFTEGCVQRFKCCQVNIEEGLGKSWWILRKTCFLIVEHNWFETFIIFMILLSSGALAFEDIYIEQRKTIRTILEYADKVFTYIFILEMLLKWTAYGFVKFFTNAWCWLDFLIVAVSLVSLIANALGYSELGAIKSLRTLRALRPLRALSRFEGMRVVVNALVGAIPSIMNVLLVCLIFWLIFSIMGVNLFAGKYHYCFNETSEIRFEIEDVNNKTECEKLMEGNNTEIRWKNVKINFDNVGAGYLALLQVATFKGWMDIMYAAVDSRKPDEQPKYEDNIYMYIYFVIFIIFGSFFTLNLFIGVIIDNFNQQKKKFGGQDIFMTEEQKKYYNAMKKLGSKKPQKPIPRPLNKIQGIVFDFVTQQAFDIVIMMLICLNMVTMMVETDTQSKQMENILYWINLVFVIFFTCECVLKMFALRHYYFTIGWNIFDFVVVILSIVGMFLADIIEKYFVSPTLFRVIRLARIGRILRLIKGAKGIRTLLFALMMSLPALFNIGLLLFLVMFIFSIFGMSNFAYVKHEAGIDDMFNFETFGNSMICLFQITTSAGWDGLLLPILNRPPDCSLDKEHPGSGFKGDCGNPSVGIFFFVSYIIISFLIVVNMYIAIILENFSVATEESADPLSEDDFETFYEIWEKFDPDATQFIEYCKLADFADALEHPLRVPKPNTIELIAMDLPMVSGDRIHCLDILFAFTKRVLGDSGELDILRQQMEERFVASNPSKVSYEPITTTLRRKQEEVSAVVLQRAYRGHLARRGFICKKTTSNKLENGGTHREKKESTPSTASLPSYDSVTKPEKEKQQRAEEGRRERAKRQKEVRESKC
# Procedure, shortened: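 HEK293 cells stably expressing human Nav1.6 were kept under 500 μg/mL G418 with no FGF14 transfection. They were washed and re-plated at very low density onto glass coverslips, and the test compound was applied at 30 μM. Whole-cell patch clamp used extracellular solution (mM): 140 NaCl, 3 KCl, 1 MgCl2, 1 CaCl2, 10 HEPES, 10 glucose.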
# [6] = molecular target: B2; test: SPR
# [7] = molecular target: B1; test: SPR
# [8] = molecular target: FGF14:Nav1.6 (Homo sapiens, UniProt Q92915+Q9UQD0); test: SPR of FGF14 binding to Nav1.6 C-terminal tail, alone or in complex with 21a; details: FGF14 alone
# Procedure, shortened: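 Recombinant human Nav1.6 C-terminal tail (aa 1763–1976, His-tagged, E. coli-expressed, purified by column chromatography) amine-coupled to a CM5 chip (934 RU). FGF14 at 15.6–1500 nM, complexed with 2.1% DMSO alone, was flowed over the chip at 25 °C and 50 μL/min. Injection 120 s, dissociation 150 s, then regeneration (600 mM NaCl, 5% DMSO). kon and koff came from a Langmuir 1:1 fit.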
Molecule,Binding to Nav1.6 C-terminal tail by SPR (in words) [1],koff [1],kon [1],koff [3],kon [3],other results
"COC(=O)[C@@H](NC(=O)[C@H](CCC(=O)OC(C)(C)C)NC(=O)[C@H](CC(C)C)NC(=O)[C@@H]1CCCN1C(=O)C12CC3CC(CC(C3)C1)C2)C(C)C [Compound 21a, tert-Butyl (S)-4-((S)-2-((S)-1-((3S,5S,7S)-adamantane-1-carbonyl)pyrrolidine-2-carboxamido)-4-methylpentanamido)-5-(((S)-1-methoxy-3-methyl-1-oxobutan-2-yl)amino)-5-oxopentanoate] (Adamantane1carbonyl-PLE(OtBu)V-OMe)",appreciable binding,0.00357 s⁻¹,62300 M⁻¹ s⁻¹,0.00933 s⁻¹,4660 M⁻¹ s⁻¹,Changes in the kinetic properties of Nav1.2 channels [2]: no changes; Changes in the kinetic properties of Nav1.1 channels [4]: no changes
"C=CCOC(=O)[C@@H](NC(=O)[C@H](CCC(=O)OC(C)(C)C)NC(=O)[C@H](CC(C)C)NC(=O)[C@@H]1CCCN1C(=O)C12CC3CC(CC(C3)C1)C2)C(C)C [Compound 23a, tert-Butyl (S)-4-((S)-2-((S)-1-((3S,5S,7S)-adamantane-1-carbonyl)pyrrolidine-2-carboxamido)-4-methylpentanamido)-5-(((S)-1-(allyloxy)-3-methyl-1-oxobutan-2-yl)amino)-5-oxopentanoate] (Adamantane1carbonyl-PLE(OtBu)V-OAll)",–,–,–,0.00932 s⁻¹,17900 M⁻¹ s⁻¹,Effect on Nav1.6-mediated currents [5]: unaffected
"CCOC(=O)[C@@H](NC(=O)[C@H](CCC(=O)OC(C)(C)C)NC(=O)[C@H](CC(C)C)NC(=O)[C@@H]1CCCN1C(=O)C12CC3CC(CC(C3)C1)C2)C(C)C [Compound 23f, tert-Butyl (4S)-4-((2S)-2-((2S)-1-((1R,3R)-adamantane-1-carbonyl)pyrrolidine-2-carboxamido)-4-methylpentanamido)-5-(((S)-1-ethoxy-3-methyl-1-oxobutan-2-yl)amino)-5-oxopentanoate] (Adamantane1carbonyl-PLE(OtBu)V-OEt)",appreciable binding,0.0122 s⁻¹,2640 M⁻¹ s⁻¹,0.0205 s⁻¹,217 M⁻¹ s⁻¹,–
"CCCOC(=O)[C@@H](NC(=O)[C@H](CCC(=O)OC(C)(C)C)NC(=O)[C@H](CC(C)C)NC(=O)[C@@H]1CCCN1C(=O)C12CC3CC(CC(C3)C1)C2)C(C)C [Compound 23g, tert-Butyl (4S)-4-((2S)-2-((2S)-1-((1R,3R)-adamantane-1-carbonyl)pyrrolidine-2-carboxamido)-4-methylpentanamido)-5-(((S)-3-methyl-1-oxo-1-propoxybutan-2-yl)amino)-5-oxopentanoate] (Adamantane1carbonyl-PLE(OtBu)V-OPr)",appreciable binding,0.0492 s⁻¹,340 M⁻¹ s⁻¹,0.0204 s⁻¹,289 M⁻¹ s⁻¹,–
B1,–,–,–,–,–,Kd [6]: 228 ± 57.5 nM; koff [6]: 0.00171 s⁻¹; kon [6]: 21800 M⁻¹ s⁻¹
B2,–,–,–,–,–,KD with 10 μM 21a [7]: 1420 ± 135 nM
"FGF14: purified recombinant human fibroblast growth factor 14 protein flown over Nav1.6 C-terminal tail in SPR (protein, left off: His6, N-terminal, state not stated) KNKNPTDPQLKGIVTRLYCRQGYYLQMHPDGALDGTKDDSTNSTLFNLIPVGLRVVAIQGVKTGLYIAMNGEGYLYPSELFTPECKFKESVFENYYVIYSSMLYRQQESGRAWFLGLNKEGQAMKGNRVKKTKPAAHFLPKPLEVAMYREPSLHDVGETVPKPGVTPSKSTSASAIMNGGKPVNKSKTT",–,–,–,–,–,koff of FGF14 binding to Nav1.6 C-terminal tail [8]: 0.00171 ± 1.02e-05 s⁻¹; kon of FGF14 binding to Nav1.6 C-terminal tail [8]: 21800 ± 160 M⁻¹ s⁻¹
